High-throughput results from PubChem.
Scp1 inh: Scp-1 phosphatase inhibitors, primary screen, biochemical, colorimetric, uHTS | Carboxy-terminal domain RNA polymerase II polypeptide A small phosphatase 1 (Homo … | Recombinant Scp1, phosphopeptide, malachite green phosphate absorbance | inhibition, % at 20 µM | 0.88% of 340,000 active | AID 493091, 2011;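 active = inhibition above about 50% at 20 µM, limit read from the data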
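Material: truncated SCP-1 phosphatase (76-261aa) / Buffer or medium: 50 mM Tris acetate pH 5.5, 0.005% Tween-20, 10 mM MgCl2 / Compound dosing: one concentration, 20 µM, with 1.0% DMSO / Incubation: 45 min room-temperature reaction, 5 min colour, 30 min stabiliser / Detection: colorimetric free-phosphate detection, absorbance 630 nm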
LMPTP inh: LMPTP phosphatase inhibitors, primary screen, biochemical, fluorescence intensity, uHTS. inhibition, % at 20 µM. Low molecular weight phosphotyrosine protein phosphatase (Homo sapiens), P24666. 0.22% of 360,000 active. recombinant LMPTP-A, OMFP fluorogenic substrate;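 active = compounds that cut the enzyme signal by at least half of the control window in the single-dose screen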
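Buffer or medium: Bis-Tris pH 6.0, DTT, detergent; Assay system: LMPTP-A enzyme; Quantity: 0.625 nM enzyme; Detection: endpoint fluorescence intensity; Times: 50 min dark incubation at room temperature; Controls: substrate-only low control, DMSO enzyme-plus-substrate high control; Doses: single 20 µM dose; Read-out: percent inhibition versus substrate-only and uninhibited controls; Reagent: 400 µM OMFP.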
STEP block: STEP phosphatase inhibitors, primary screen, biochemical, fluorescence intensity, uHTS; recombinant STEP, OMFP fluorogenic substrate; 0.25% of 360,000 active; AID 588621, 2011; Tyrosine-protein phosphatase non-receptor type 5 (Homo sapiens), P54829; inhibition, % at 20 µM;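 active = inhibition at 20 µM, scaled per plate between control wells, above about 37%, limit read from the data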
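Material: STEP (striatal-enriched tyrosine phosphatase) enzyme, cell-free | Medium: 50 mM Bis-Tris pH 6.0 with 2.5 mM DTT and 0.005% Tween 20 | Read-out: Percent inhibition scaled to no-enzyme and uninhibited-enzyme controls, plate-pattern corrected | Signal: Fluorescence read at 480 nm ex / 540 nm em | Times: 20 min reaction, room temperature, in the dark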
DNMT1 block: human DNMT1 methyltransferase inhibitors, primary screen, biochemical, molecular beacon, fluorescence, HinP1I cleavage, uHTS; 0.83% of 360,000 active; inhibition (reported as % activation of signal), % at 10 µM; DNA (cytosine-5)-methyltransferase 1 (Homo sapiens), P26358; in the data active = inhibition above about 50%
Target sequence (P26358 504-1616 limits assumed): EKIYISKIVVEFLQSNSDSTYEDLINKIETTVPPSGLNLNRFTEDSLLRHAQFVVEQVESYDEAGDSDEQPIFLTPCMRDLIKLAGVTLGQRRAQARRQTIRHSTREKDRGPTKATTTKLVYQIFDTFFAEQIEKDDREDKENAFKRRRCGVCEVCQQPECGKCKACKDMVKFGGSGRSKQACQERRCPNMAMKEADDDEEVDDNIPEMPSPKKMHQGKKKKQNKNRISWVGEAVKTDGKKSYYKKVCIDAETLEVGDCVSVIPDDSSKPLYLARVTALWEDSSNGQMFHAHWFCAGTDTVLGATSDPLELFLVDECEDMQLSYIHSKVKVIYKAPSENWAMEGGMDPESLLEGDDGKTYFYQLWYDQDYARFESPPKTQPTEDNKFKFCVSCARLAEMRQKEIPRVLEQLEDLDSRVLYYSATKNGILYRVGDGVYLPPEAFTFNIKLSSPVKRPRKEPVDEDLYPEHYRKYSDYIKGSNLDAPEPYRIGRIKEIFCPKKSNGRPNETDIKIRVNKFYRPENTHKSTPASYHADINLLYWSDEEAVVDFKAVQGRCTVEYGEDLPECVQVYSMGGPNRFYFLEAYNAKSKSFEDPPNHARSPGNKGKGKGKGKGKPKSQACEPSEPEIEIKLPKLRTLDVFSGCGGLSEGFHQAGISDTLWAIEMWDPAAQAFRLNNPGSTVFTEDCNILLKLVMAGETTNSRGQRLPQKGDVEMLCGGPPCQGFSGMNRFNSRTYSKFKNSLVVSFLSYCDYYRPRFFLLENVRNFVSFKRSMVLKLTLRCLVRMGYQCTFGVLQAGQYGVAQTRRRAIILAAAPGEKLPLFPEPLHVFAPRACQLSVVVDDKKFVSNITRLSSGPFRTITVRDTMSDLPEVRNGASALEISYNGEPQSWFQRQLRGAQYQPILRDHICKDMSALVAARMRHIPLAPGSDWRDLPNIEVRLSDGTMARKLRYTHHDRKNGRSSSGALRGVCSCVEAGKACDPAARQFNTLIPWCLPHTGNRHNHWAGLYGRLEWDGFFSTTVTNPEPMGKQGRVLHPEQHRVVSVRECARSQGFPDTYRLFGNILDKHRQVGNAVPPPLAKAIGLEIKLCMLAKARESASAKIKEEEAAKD
CSN deneddyl inh: inhibitors of CSN-mediated cullin deneddylation, primary screen, biochemical, fluorescence polarization, uHTS | inhibition, % at 12.5 µM | COP9 signalosome complex subunit 5 (Homo sapiens), Q92905 | Purified CSN, SCF-Nedd8-OG deneddylation | 0.38% of 360,000 active;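 active = pattern-corrected inhibition above about 35%, with an unprinted fluorescence ratio check between 0.5 and 1.5, limit read from the data, passing the limit was not always enough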
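Schedule: reaction 90 min, room temperature / Assay system: HEK293T-derived human Csn5 enzyme / Input: Csn5 at 0.24 nM final / Measure: inhibition of Csn5 cleavage, % / Control set: substrate-only high control, full reaction low control / Technique: fluorescence polarization of the substrate / Buffer or medium: Tris/NaCl/DTT buffer, pH 7.5 / Reagent: SCFSkp2-Nedd8OG substrate at 10 nM final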
SUMO1-SIM PPI: modulators of SUMO1 protein-protein interactions, primary screen, biochemical, uHTS; Small ubiquitin-related modifier 1 (Homo sapiens), P63165; SUMO1 binding to a labelled peptide, TR-FRET, 1 h; inhibition, % at 20 µM; 0.33% of 360,000 active; AID 602429, 2012; in the data active = inhibition above about 37%
Scp1 confirm: Scp-1 phosphatase inhibitors, retest, confirmation, biochemical, colorimetric, single concentration | shares compounds with Scp1 inh | recombinant SCP-1 catalytic domain, phosphate release, malachite green absorbance | inhibition, % at 20 µM | 61% of 2,500 active | AID 540281, 2011
MG interference: colorimetric readout interference by compounds, confirmation, artefact control for Scp-1 inhibitor project, biochemical, single concentration. shares compounds with Scp1 inh. Colorimetric interference counterscreen, malachite green absorbance 630 nm. apparent inhibition (interference), % at 20 µM. 2,500 tested, under 10 active. AID 540313, 2011;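 note: compounds added after enzyme reaction finished so only phosphate colour detection is probed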
Scp1 DSF: Scp-1 binding by thermal shift, confirmation, orthogonal assay for Scp-1 inhibitor project, biophysical, differential scanning fluorimetry. Recombinant SCP1, Sypro Orange thermal shift Tm. 25% of 1,500 active. thermal shift relative to vanadate control, % at 40 µM. shares compounds with Scp1 inh. AID 540329, 2011;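 active = substances whose mean melting-temperature shift, as a percentage of the reference inhibitor's shift, reaches about 5.3%, limit read from the data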
DNMT1 inh conf: DNMT1 methyltransferase inhibitor retest, confirmation, biochemical, molecular beacon, fluorescence, single concentration; shares compounds with DNMT1 block; DNMT1 molecular beacon HinP1I cleavage; inhibition, % at 10 µM; 8% of 2,300 active; AID 602385, 2012;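 active = average inhibition of at least 30% in the single-concentration confirmation test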
Beacon interf: beacon fluorescence artifact counter-screen | DNMT1 molecular beacon spectral interference counterscreen, fluorescence 485/520 | 1% of 2,300 active | AID 602387 | shares compounds with DNMT1 block | activation (fluorescence interference), % at 10 µM;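 active = activation of at least 30% at 10 µM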;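 note: DNMT1 catalytic domain with a HinP1I cleavage step and a FAM/dabcyl DNA beacon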
STEP inh conf: STEP phosphatase inhibitor hit confirmation, biochemical, fluorescence intensity, single concentration; shares compounds with STEP block; recombinant STEP, OMFP fluorogenic substrate; inhibition, % at 20 µM; 32% of 520 active; call rule not given here
Numbers stand for hits; . = inactive; / = no result shown. Compounds with a hit are over-represented: about 2% of the library has one in this group of screens.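 Rule for the calls, unless noted: active = inhibition of at least 30% at 20 µM; inactive = the rest.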

SMILES	Scp1 inh	LMPTP inh	STEP block	DNMT1 block	CSN deneddyl inh	SUMO1-SIM PPI	Scp1 confirm	MG interference	Scp1 DSF	STEP inh conf	others
CC[N+](CC)(CC)CCCCOc1ccc2c(c1)C(=O)c1cc(OCCCC[N+](CC)(CC)CC)ccc1-2	98.7	.	.	50.1	.	.	.	.	/	/	DNMT1 inh conf=.;Beacon interf=.
O=C1NC(=Nc2cccnc2)S/C1=C/c1ccc(F)cc1	87.4	.	61.2	.	.	.	50.4	.	.	.
COC(=O)Cn1c(=NC(=O)c2cc(-c3cccs3)nc3ccccc23)sc2cc(S(N)(=O)=O)ccc21	.	.	.	.	.	.	/	/	/	/
c1coc(-c2nnc3sc(Cc4cccs4)nn23)c1	86.3	.	.	66.5	35.3	.	60.7	.	.	/	DNMT1 inh conf=.;Beacon interf=.
COC(=O)COc1ccc2oc(=O)cc(-c3cc4cccc(OC)c4o3)c2c1	75.5	60.7	75.1	.	.	40.1	55.9	.	.	.
O=C(CCN1C(=O)/C(=C/c2ccc(Cl)cc2)SC1=S)Nc1ccc(C(=O)O)cc1	91.6	75.3	48.6	.	.	.	69.4	.	.	.
COc1ccc(C(=O)NC(=S)Nc2ccc(CN3CCOCC3)cc2)cc1Br	.	.	.	.	.	.	/	/	/	/
Cc1cccc(Nc2c([N+](=O)[O-])ccc3nonc23)c1	.	.	.	.	.	.	/	/	/	/
CCN(CC)S(=O)(=O)c1ccc(C(=O)NN(C)C2=NS(=O)(=O)c3ccccc32)cc1	.	.	.	.	.	.	/	/	/	/
CCOc1ccc(Br)cc1C(=O)N/N=C/c1ccccn1	.	.	.	.	.	.	/	/	/	/
O=C1CCCC(O)=C1Sc1ccccc1C(=O)O	56.7	.	.	66.7	.	.	36.8	.	.	/	DNMT1 inh conf=.;Beacon interf=.
C/C=C(\C)C(=O)Nc1cccc(C2=NOC3(C2)C[C@@H](C(N)=O)N(C(=O)c2ccccc2C(=O)c2ccccc2)C3)c1 (stereo partly drawn)	.	.	.	.	.	.	/	/	/	/
O=C(Nc1cccc(-c2nc3ccccc3s2)c1)c1cc(=O)c2ccccc2o1	71.9	.	79.5	51.5	.	.	43.4	.	.	.	DNMT1 inh conf=.;Beacon interf=.
